In test [1] the target is T1, DC-SIGN producing Raji cells (Homo sapiens, UniProt Q9NNX6).
T1 sequence (Q9NNX6 1-404): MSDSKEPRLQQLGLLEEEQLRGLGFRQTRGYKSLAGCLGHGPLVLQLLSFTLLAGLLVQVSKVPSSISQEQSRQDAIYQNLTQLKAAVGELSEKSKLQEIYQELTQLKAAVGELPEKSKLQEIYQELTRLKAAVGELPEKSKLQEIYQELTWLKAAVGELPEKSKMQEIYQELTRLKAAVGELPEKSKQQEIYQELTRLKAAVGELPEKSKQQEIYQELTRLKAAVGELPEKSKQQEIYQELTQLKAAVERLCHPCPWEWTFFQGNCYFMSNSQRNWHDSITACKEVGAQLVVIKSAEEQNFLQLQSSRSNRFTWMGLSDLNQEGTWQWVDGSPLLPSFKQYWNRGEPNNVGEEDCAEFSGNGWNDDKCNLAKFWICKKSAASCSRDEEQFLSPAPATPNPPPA
The test can be described thus: Flow cytometry assay of binding and uptake of fluorescent mannosylated probe. The format is cell-based. To be noted: competitor at 100 mM; Man-Fl-BSA probe. Put shortly: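 Raji (Burkitt's lymphoma) cells stably transfected with a DC-SIGN expression vector. Surface DC-SIGN was checked with AZND1-PE antibody by microscopy and with DCN46-FITC by flow cytometry. Cells were exposed to fluorescent Man-Fl-BSA with or without test compound; ManNAc (100 mM) served as carbohydrate competitor. Percent inhibition was taken from the geometric mean fluorescence, normalized to cells without inhibitor.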

Test [2] addresses T2, extracellular domain of DC-SIGN (immobilized tetrameric DC-SIGN) (Homo sapiens, UniProt Q9NNX6).
T2 sequence (Q9NNX6 59-404 limits assumed): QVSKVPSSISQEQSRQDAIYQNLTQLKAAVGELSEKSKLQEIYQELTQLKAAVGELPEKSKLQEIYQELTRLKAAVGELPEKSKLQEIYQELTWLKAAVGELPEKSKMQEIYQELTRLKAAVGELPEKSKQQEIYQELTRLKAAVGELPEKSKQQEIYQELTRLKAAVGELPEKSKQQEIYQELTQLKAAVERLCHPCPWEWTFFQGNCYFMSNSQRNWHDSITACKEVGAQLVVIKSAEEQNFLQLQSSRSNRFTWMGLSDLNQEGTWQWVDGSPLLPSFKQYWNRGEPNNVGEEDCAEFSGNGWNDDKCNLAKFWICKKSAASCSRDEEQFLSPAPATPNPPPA
The format is binding. The conditions noted are these: read-out: Kd of probe to immobilized tetrameric DC-SIGN.

pKd: −log10 of the molar value.

As for `CC(=O)N[C@@H]1C(O)O[C@H](CO)[C@@H](O)[C@@H]1O` (some centres unmarked) [ManNAc, N-acetylmannosamine], the “probe uptake by DC-SIGN-positive cells” value in test [1] was “significant decrease”. Regarding “Man-Fl-BSA: fluorescent mannosylated glycoconjugate probe (fluorescein, mannose, BSA)”, the pKd (in general, the Kd on a negative log10 scale, so that one unit is a factor of ten) in test [2] was 2.70.
